Assay [1] relates to CWR22R. The experiment in a line: Effect on AKR1C3 gene expression in human 22Rv1 cells at 10 uM incubated for 24 hrs by semiquantitative RT-PCR analysis. Type of assay: functional, cell-based.
The target in assay [2] is T1, Aldo-keto reductase family 1 member C3 (Homo sapiens) (UniProt P42330).
T1 sequence (whole entry): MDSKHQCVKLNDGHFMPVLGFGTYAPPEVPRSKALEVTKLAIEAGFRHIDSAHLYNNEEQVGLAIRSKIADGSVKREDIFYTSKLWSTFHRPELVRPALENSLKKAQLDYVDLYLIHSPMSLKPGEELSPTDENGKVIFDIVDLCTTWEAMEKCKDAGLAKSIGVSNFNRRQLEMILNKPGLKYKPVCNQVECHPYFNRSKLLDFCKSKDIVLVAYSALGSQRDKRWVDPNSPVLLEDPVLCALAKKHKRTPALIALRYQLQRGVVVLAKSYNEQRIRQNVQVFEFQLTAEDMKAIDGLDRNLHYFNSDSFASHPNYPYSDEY
Nature of the assay: Inhibition of AKR1C3 in human 22Rv1 cells assessed as as reduction in AR nuclear translocation at 10 pre-incubated for 2 hrs before 4AD addition for 24 hrs by Western blot analysis. Type of assay: cell-based. Particulars: CWR22R. Summed up:
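22Rv1 cells pretreated 2 h with or without 10 μM inhibitor, then exposed 24 h to 10 nM 4AD; nuclear AR measured by Western blot of cell extracts, normalized to Lamin A+C, as percent of control.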
A general note: A western blot detects proteins with antibodies after separation by electrophoresis.

Assay [3] concerns the target T1, Aldo-keto reductase family 1 member C3 (Homo sapiens). The experiment in a line: Inhibition of AKR1C3 in human 22Rv1 cells assessed as as reduction in AR nuclear translocation at 10 to 20 uM pre-incubated for 2 hrs in absence of finasteride by Western blot analysis. The settings on record: CWR22R. Type of assay: cell-based.
The target is the same in assay [4]. Nature of the assay: Inhibition of AKR1C3 in human 22Rv1 cells assessed as as reduction in AR mRNA expression at 10 to 20 uM pre-incubated for 2 hrs before pregnenolone stimulation for 24 hrs by RT-qPCR analysis. Type of assay: cell-based. The settings on record: CWR22R. The method, boiled down:
(§1)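 22Rv1 cells pretreated 2 h with test agents, then stimulated 24 h with 20 nM pregnenolone; AR, TMPRSS2 and PSA mRNA measured by RT-qPCR, given as ratio to pregnenolone-free control.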
A general note: In qPCR the cycle at which signal appears reflects the starting amount.

The target is the same in assay [5]. Nature of the assay: Inhibition of AKR1C3 in human 22Rv1 cells assessed as as reduction in TMPRSS2 mRNA expression at 10 to 20 uM pre-incubated for 2 hrs before pregnenolone stimulation for 24 hrs by RT-qPCR analysis. Type of assay: cell-based. Particulars: CWR22R. The method, boiled down:
as §1

The target is the same in assay [6]. Nature of the assay: Inhibition of AKR1C3 in human 22Rv1 cells assessed as as reduction in PSA mRNA expression at 10 to 20 uM pre-incubated for 2 hrs before pregnenolone stimulation for 24 hrs by RT-qPCR analysis. Particulars: CWR22R. Type of assay: cell-based. Summed up: as §1
In assay [7] the test system is PC-3. Nature of the assay: Inhibition of cell proliferation of human PC3 cells at 10 to 20 uM incubated for 72 hrs by alamar blue assay. Type of assay: functional, cell-based. Summed up:
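PC3 cells (AKR1C3-positive, AR-negative) grown 72 h with or without inhibitor; growth curves of viable cell number compared with inhibitor-free cells.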

Another assay concerns LNCaP. Nature of the assay: Inhibition of pregnenolone-induced cell proliferation of human LNCAP cells at 10 to 20 uM incubated for 72 hrs by alamar blue assay. Type of assay: functional, cell-based. The method, boiled down: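 LNCaP and androgen-low-sensitive LNCaP-E9 cells pretreated 2 h with inhibitor, then 72 h with 20 nM pregnenolone; viable cells expressed as percent of untreated LNCaP control.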
For orientation: Resazurin is reduced to fluorescent resorufin, in cell work by metabolically active cells.

In assay [8] the test system is CWR22R. The experiment in a line: Induction of apoptosis in human 22Rv1 cells assessed as increase in DNA fragmentation at 10 uM pre-incubated for 2 hrs before addition of pregnenolone for 24 hrs by ethidium bromide staining based DNA agarose gel electrophores method. Type of assay: functional, cell-based.
Assay [9] has as its system CWR22R. Nature of the assay: Induction of apoptosis in human 22Rv1 cells assessed as increase in cleaved caspase-3 level at 10 uM pre-incubated for 2 hrs before addition of pregnenolone for 24 hrs by Western blot analysis. Type of assay: functional, cell-based. Summed up:
(§2)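 Apoptotic markers in 22Rv1: 2 h pretreatment with or without 10 μM inhibitor and/or 50 μM enzalutamide, then 24 h 20 nM pregnenolone; Bax/Bcl-2 ratio as percent of control; cleaved caspase-3 also by immunofluorescence with DAPI.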

Assay [10] relates to CWR22R. The experiment in a line: Induction of apoptosis in human 22Rv1 cells assessed as increase in cleaved PARP level at 10 uM pre-incubated for 2 hrs before addition of pregnenolone for 24 hrs by Western blot analysis. Type of assay: functional, cell-based. Summed up: as §2
The target of assay [11] is T1, Aldo-keto reductase family 1 member C3 (Homo sapiens). The experiment in a line: Inhibition of AKR1C3 in human 22Rv1 cells assessed as potentiation of enzalutamide-induced apoptosis by measuring increase in DNA fragmentation at 10 uM pre-incubated for 2 hrs before addition of pregnenolone for 24 hrs by ethidium bromide staining based DNA agarose gel electrophores method. The settings on record: CWR22R. Type of assay: cell-based.

Assay [12] has the same target. The experiment in a line: Inhibition of AKR1C3 in human 22Rv1 cells assessed as potentiation of enzalutamide-induced apoptosis by measuring increase in cleaved caspase-3 level at 10 uM pre-incubated for 2 hrs before addition of pregnenolone for 24 hrs by Western blot analysis. Type of assay: cell-based. The settings on record: CWR22R. The method, boiled down: as §2

Assay [13] has the same target. The experiment in a line: Inhibition of AKR1C3 in human 22Rv1 cells assessed as potentiation of enzalutamide-induced apoptosis by measuring increase in Bax level at 10 uM pre-incubated for 2 hrs before addition of pregnenolone for 24 hrs by Western blot analysis. Type of assay: cell-based. Particulars: CWR22R. The method, boiled down:
as §2

The target is the same in assay [14]. Nature of the assay: Inhibition of AKR1C3 in human 22Rv1 cells assessed as potentiation of enzalutamide-induced apoptosis by measuring increase in cleaved PARP level at 10 uM pre-incubated for 2 hrs before addition of pregnenolone for 24 hrs by Western blot analysis. Type of assay: cell-based. Particulars: CWR22R. Summed up:
as §2

Assay [15] shares this target. Nature of the assay: Inhibition of AKR1C3 in human 22Rv1 cells assessed as potentiation of enzalutamide-induced apoptosis by measuring reduction in BCl2 level at 10 uM pre-incubated for 2 hrs before addition of pregnenolone for 24 hrs by Western blot analysis. Type of assay: cell-based. The settings on record: CWR22R. Summed up: as §2
For assay [16] the target is unchanged. Nature of the assay: Inhibition of AKR1C3 in human 22Rv1 cells assessed as potentiation of abiraterone-induced apoptosis by measuring increase in cleaved caspase-3 level at 10 uM pre-incubated for 2 hrs before addition of pregnenolone for 24 hrs by Western blot analysis. Type of assay: cell-based. Particulars: CWR22R.
The target is the same in assay [17]. The experiment in a line: Inhibition of AKR1C3 in human 22Rv1 cells assessed as potentiation of abiraterone-induced apoptosis by measuring increase in Bax level at 10 uM pre-incubated for 2 hrs before addition of pregnenolone for 24 hrs by Western blot analysis. Type of assay: cell-based. Particulars: CWR22R.
Assay [18] has the same target. Nature of the assay: Inhibition of AKR1C3 in human 22Rv1 cells assessed as potentiation of abiraterone-induced apoptosis by measuring increase in DNA fragmentation at 10 uM pre-incubated for 2 hrs before addition of pregnenolone for 24 hrs by ethidium bromide staining based DNA agarose gel electrophores method. Type of assay: cell-based. The settings on record: CWR22R.

Assay [19] has the same target. Nature of the assay: Inhibition of AKR1C3 in human 22Rv1 cells assessed as potentiation of abiraterone-induced of ROS generation at 10 uM by DCFH-DA dye based flow cytometric analysis. Type of assay: cell-based. The settings on record: CWR22R. Summed up: (§3)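 22Rv1 cells exposed 3 h to 10 μM inhibitor and/or abiraterone, or 50 μM enzalutamide; intracellular ROS by flow cytometry as DCF-positive cells, percent of vehicle control.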

Assay [20] has the same target. Nature of the assay: Inhibition of AKR1C3 in human 22Rv1 cells assessed as potentiation of enzalutamide-induced of ROS generation at 10 uM by DCFH-DA dye based flow cytometric analysis. Type of assay: cell-based. Particulars: CWR22R. Summed up: as §3
The subject of assay [21] is PC-3. The settings on record: Homo sapiens, at 10 µM.

The source made the active and inactive calls. No cut-off for these calls is given here.

`Cc1ccc(NC(=O)c2cc3cccc(O)c3oc2=N)cc1`: in the assay on CWR22R [1], the result was inactive. The inhibition result (in assay [2]; in [3]; in [4]; in [5]; in [6]; with PC-3 [7]) was “Active” throughout. Moreover, the inhibition result (in the assay with LNCaP; in assay [11]; in assay [12]; in assay [13]; in [14]; in assay [15]) was “Active” in each case. For the same compound, the inhibition entry (in assay [16]; in [17]; in [18]; in [19]; in [20]; in the assay on PC-3 [21]) was “Active” each time. Further, the result in the assay on CWR22R [8], in the assay with CWR22R [9] and in the assay with CWR22R [10] was Active.
In the case of `N=c1oc2c(O)cccc2cc1C(=O)Nc1ccc(F)cc1`, the result with CWR22R [1] was inactive. The inhibition result (in assay [2]; in assay [3]; in [4]; in assay [5]; in [6]; in the assay with PC-3 [7]) was “Active” in each case. In addition, the inhibition result (with LNCaP; in [11]; in assay [12]; in assay [13]; in assay [14]; in [15]) was “Active” each time. Moreover, the inhibition result (in assay [16]; in [17]; in [18]; in assay [19]; in assay [20]; with PC-3 [21]) was “Active” in each case. Also, the outcome with CWR22R [8], in the assay with CWR22R [9] and in the assay with CWR22R [10] was Active.
